Compounds with a hit are over-represented: about 2.9% of the library has one in this group of screens.
T cruzi inh = T. cruzi replication inhibition | T. cruzi beta-gal in NIH3T3, luminescence, 90 h | inhibition, % (test concentration not listed) | hit rate 1.4% among 300,000;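 active = mean inhibition across valid replicates above about 55%, limit read from the data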;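 also: signal also drops with host cell toxicity which is not excluded here; 0% = plate median of DMSO wells and 100% = zero luminescence signal; higher percent means less beta-gal luminescence so fewer parasites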
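System: NIH/3T3 fibroblasts plus reporter T. cruzi. Medium: DMEM plus 2% FBS. Probe or stimulus: 5000 reporter trypomastigotes per well. Compound: single 50 nL compound addition per well in DMSO. Incubation: co-culture of at least 90 h after 3 h attachment. Detection: GalScreen β-gal luminescence, detergent lysis, 60 min. Evaluation: parasite load inhibition, %.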
hiPSC survival = increases survival of single human iPS cells. hiPSC single-cell survival, ATPlite luminescence; 100% = ROCK inhibitor wells, 0% = DMSO. survival enhancement, % at 20 µM. hit rate 0.044% among 360,000. AID 602274; in the data active = survival enhancement above about 18%;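 also: cells exposed to compounds for 16 hours before the ATP read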
PG9 Ab binder = binds the HIV-1 gp120 antibody PG9. TR-FRET gp120-PG9 antibody binding. inhibition, % at 6.7 µM. hit rate 0.43% among 360,000; in the data active = inhibition above about 8.5%
TAG inh = triacylglycerol accumulation inhibition. hit rate 0.66% among 230,000. AID 651582. inhibition, % at 12.5 µM. H9c2 cells, Nile Red lipid (TAG) fluorescence; cells loaded with 200 µM oleic acid;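 active = pattern-corrected inhibition of lipid staining of at least 50% with the nuclear-stain viability signal not falling by more than 50%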;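 also: 0% = DMSO wells and 100% = triacsin C control wells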
Rev-erbA mod = Rev-erb alpha (human) modulation. P20393. Rev-erbα–FITC-DNA binding, fluorescence polarization, 90 min. activity, % at 10 µM. hit rate 0.79% among 370,000;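 active = activity above about 14%, limit read from the data; passing the limit was not always enough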;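 also: 0% = DMSO wells with 35 nM protein and 100% = DMSO wells with 750 nM protein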
Target sequence (P20393 whole entry, looked up): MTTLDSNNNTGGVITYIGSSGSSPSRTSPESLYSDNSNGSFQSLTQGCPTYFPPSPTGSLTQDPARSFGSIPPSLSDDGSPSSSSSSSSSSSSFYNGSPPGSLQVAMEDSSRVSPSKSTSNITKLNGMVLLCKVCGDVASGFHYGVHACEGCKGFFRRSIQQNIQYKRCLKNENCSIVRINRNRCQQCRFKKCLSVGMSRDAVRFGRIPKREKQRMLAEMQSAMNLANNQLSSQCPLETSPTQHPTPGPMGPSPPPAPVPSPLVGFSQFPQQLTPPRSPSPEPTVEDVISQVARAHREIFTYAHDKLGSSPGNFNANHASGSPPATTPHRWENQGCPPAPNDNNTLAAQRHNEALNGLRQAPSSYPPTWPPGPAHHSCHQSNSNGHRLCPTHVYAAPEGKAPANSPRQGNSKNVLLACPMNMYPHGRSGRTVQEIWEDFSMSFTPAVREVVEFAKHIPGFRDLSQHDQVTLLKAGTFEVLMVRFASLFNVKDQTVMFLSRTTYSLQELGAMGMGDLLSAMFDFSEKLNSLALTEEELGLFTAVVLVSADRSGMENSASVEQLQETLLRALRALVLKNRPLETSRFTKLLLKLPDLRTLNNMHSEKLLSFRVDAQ
MIN6 prolif = induces beta-cell replication in MIN6 cells. MIN6 cells proliferation, ATPlite luminescence, 48 h; cells starved in 0.2% serum; 100% = growth in 10% serum. proliferation, % at 10 µM. hit rate 0.29% among 330,000;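 active = compounds whose signal lies at least 3.5 SD above the mean of all wells on their plate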;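 also: 0% = DMSO-treated cells in low-serum medium and 100% = 10% serum control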
Rev-erbA confirm = confirmation of modulators of human Rev-erb alpha DNA binding; activation, % at 25 µM; Rev-erb alpha FITC-DNA binding, fluorescence polarization, 90 min; shares compounds with Rev-erbA mod; hit rate 61% among 3,000;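 active = activation at or above a set limit, or at least 3 SD above the negative control mean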;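 also: 0% = 35 nM protein with DMSO and 100% = 750 nM protein high control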
RORg DNA counter = counter-screen for Rev-erb alpha modulators: RORgamma DNA binding; purified RORgamma protein-FITC-DNA binding, fluorescence polarization; shares compounds with Rev-erbA mod; IC50, µM; AID 1259320; hit rate 8% among 910;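 active = Compounds whose fitted half-maximal concentration for disrupting protein-DNA binding is below 10 micromolar; the record names Rev-erb in its text, so the target is in doubt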
* hit, by the source's call; i = inactive; nt = no result shown.

SMILES	T cruzi inh	hiPSC survival	PG9 Ab binder	TAG inh	Rev-erbA mod	MIN6 prolif	Rev-erbA confirm	others
COC(=O)Cn1c(=NC(=O)c2cc(OC)cc(OC)c2)sc2cc(OC)ccc21	32.7	-1.2	1.8	5.3	31.2*	1.1	4.8
C=CCn1c(=NC(=O)c2ccco2)sc2cc(C(=O)OC)ccc21	-3.8	0.5	3.1	nt	27.6*	-1.3	34.8*	RORg DNA counter=>40
Cc1[nH]n(C(N)=S)c(=O)c1N=Nc1cc(-c2ccc(Br)cc2)[nH]n1	-24.2	-1.5	1.1	nt	14.0*	-1.5	11.6
Fc1ccc(-c2nc3ccc(Br)cn3c2Cc2cccc(Cl)c2)cc1	nt	2.6	5.1	nt	28.0*	nt	14.0*
CCOc1ccccc1OCC(=O)Nc1cc(C)on1	nt	1.2	1.1	1.1	-5.6	-4.6	nt
O=c1oc2ccccc2cc1-c1csc(Cc2nc(-c3ccc(Cl)cc3)cs2)n1	-9.5	2.9	-1.3	nt	6.9	0.0	nt
COC(=O)c1c(C)[nH]c(C(=O)/C=C/c2ccc(C)cc2)c1C	16.0	-0.9	2.7	-29.6	26.3*	-4.4	-0.5
CC(C)NC(=O)/C(C#N)=C/c1ccc(N(C)C)o1	-2.5	0.9	-29.9	-12.9	24.8*	-2.2	7.4
OC(c1ccccc1)c1nc(-c2ccc(F)c(Cl)c2)cs1 (stereo unspecified)	nt	1.2	-0.1	-16.9	15.6*	nt	-1.4
O=C(Nc1cccc(Cl)c1)c1nc[nH]c1C(=O)NCc1ccccc1	nt	-1.9	-0.5	-48.7	0.2	-5.3	nt
Cc1ccc(-n2c(SCC(=O)Nc3cccc(C)c3)nc3c(oc4ccccc43)c2=O)cc1	27.0	nt	-1.2	nt	78.8*	0.0	125.0*	RORg DNA counter=>40
O=c1c2cnn(-c3ccccc3)c2nc(-c2cccs2)n1-c1ccc(Br)cc1	45.4	0.7	-0.8	nt	38.0*	0.4	4.0
Cc1cc2cc3c(cc2nc1SCc1ccccn1)OCCO3	-9.3	-0.8	-2.9	nt	44.0*	0.0	17.2*
CC1CCCN1c1ccnc2cc(Cl)ccc12 (stereo unspecified)	nt	-2.0	1.9	-6.5	-5.3	nt	nt
CCOC(=O)c1c(N)n(-c2ccc(N)cc2)c2nc3ccccc3nc12	-2.5	1.3	-1.1	10.1	5.1	1.3	nt
O=c1c2ccc(F)cc2nc2sc(Nc3ccc4c(c3)CCC4)nn12	nt	nt	nt	nt	74.0*	nt	1.6
Cc1ccc(/C=C(\C#N)C(=O)NC(C)C)o1	-1.6	0.0	0.1	1.6	3.6	-1.4	nt
Fc1ccc(CSc2ncnc3c2oc2ccccc23)cc1	nt	-0.3	2.0	nt	289.9*	nt	283.8*	RORg DNA counter=>40
CN(CC(=O)Nc1ccc(Cl)c(C(F)(F)F)c1)C(=O)COC(=O)C1CC2CCCC(C1)C2=O (stereo unspecified)	nt	0.8	-0.8	-10.7	0.3	-5.8	nt
CC(NC(=O)c1ccc(Cn2cc([N+](=O)[O-])cn2)cc1)c1ccccc1 (stereo unspecified)	-4.0	1.9	-0.7	nt	0.1	-0.9	nt
CC(=O)c1cc(NC(=O)c2ccc(Cl)cc2)c(=O)oc1/C=C/N(C)C	-5.2	0.0	-10.4	nt	26.1*	1.5	28.7*
CC1(C)CC2CC(C)(CN2C(=O)c2cc(-c3ccccc3)on2)C1 (stereo unspecified)	27.4	-0.3	-0.7	nt	28.9*	-5.5	-3.3
Cc1ccc2cc(C)c(SCC(=O)Nc3ccc(S(=O)(=O)N4CCCC4)cc3)nc2c1	18.1	-0.6	2.3	-6.2	26.8*	-2.4	19.1*
CCCn1c(N)c(C(=O)CSc2nc(C)nc3sc(C)c(C)c23)c(=O)[nH]c1=O	-6.2	-0.3	0.4	-4.8	34.5*	-1.3	61.1*	RORg DNA counter=i
CC(C)c1nc2sc3c(NCc4ccco4)ncnc3c2c2c1COC(C)(C)C2	39.8	0.4	0.6	17.6	0.7	-2.4	nt
SMILES	T cruzi inh	hiPSC survival	PG9 Ab binder	TAG inh	Rev-erbA mod	MIN6 prolif	Rev-erbA confirm	others
O=C(Cc1cccs1)Nc1nnc(-c2ccncc2)s1	-17.4	0.8	-2.0	nt	-4.8	-3.0	nt
S=C(NCCCN1CCOCC1)NN=C1c2ccccc2-c2ccccc21	nt	-2.0	-3.9	27.0	2.1	nt	nt
CC/C(=N\NC(=O)c1ccoc1C)c1ccc(C)o1	0.7	-0.1	-3.5	nt	-1.6	0.0	nt
Cc1ccc(OCC(=O)NNC(=O)CSc2ncnc3sc(C)c(C)c23)cc1	-0.8	-3.2	-2.6	-14.3	51.5*	-3.0	16.1
COc1ccc(-c2oc3ccc(-c4cc(OC)c(OC)c(OC)c4)cc3c2C(=O)c2ccc(OC)nc2)cc1	21.7	1.0	1.0	4.2	22.4*	-3.3	2.5
COC(=O)c1ccc2c(=O)[nH]c(COC(=O)CCC(=O)c3ccc(Cl)cc3)nc2c1	-5.9	0.1	5.7	3.2	19.9*	0.7	5.9
CC(C)CN(CC(C)C)c1ccc(/C=N/n2cnnc2)cc1[N+](=O)[O-]	50.6	-1.7	-0.4	nt	3.4	-1.6	nt
CNS(=O)(=O)c1cc(C(=O)OCC(=O)NC2CCCc3ccccc32)ccc1Cl (stereo unspecified)	-2.0	-1.5	1.6	nt	-2.6	0.0	nt
Cc1ccc(CNC(=O)Cn2nnc(C(=O)Nc3cccc(C)c3C)c2N)cc1	-5.5	0.5	2.8	nt	-3.0	-3.4	nt
CCCCN(C)Cc1c(C)[nH]c2c(ccc3ccccc32)c1=O	-7.9	0.0	-0.7	nt	3.2	-3.8	nt
CC1(Cc2ccccc2C#N)C(=O)Nc2ccc(OC(F)(F)F)cc21 (stereo unspecified)	nt	1.3	-1.1	0.8	28.2*	nt	25.9*
CN(C)c1ccc(C=NN2C(=O)CSC2=S)c(Cl)c1	nt	-0.8	-2.1	9.7	22.5*	nt	-3.1
CCC(C)c1ccc(OCC(=O)Nc2cccc(C(=O)Nc3ccc(C(=O)O)cc3)c2)cc1 (stereo unspecified)	-12.1	-0.6	0.3	2.0	3.0	-4.1	nt
Cc1cccc(CCNc2nc3ccccc3n3nnnc23)c1	-6.9	0.4	0.3	-5.8	43.9*	-4.2	14.8
CCN1/C(=C/c2ccc3cc(C)cc(C)c3[n+]2CC)Sc2cc(C)ccc21	nt	-5.1	-6.5	-94.8	30.9*	nt	37.4*	RORg DNA counter=i
CCN(CC)C(=O)CSc1nnc2nnc3cc(OC)ccc3n12	23.6	-0.2	-1.0	-9.4	20.9*	2.4	10.1
O=C(NC(=S)Nc1ccccc1N1CCOCC1)c1ccco1	-26.9	4.5	0.2	nt	0.4	0.0	nt
O=C(Nc1ccccc1)P(=O)(O)c1ccccc1	nt	-0.5	1.4	0.1	0.8	nt	nt
CCOC(=O)c1c(C)nc2sc3c(=O)n(-c4ccc(C(C)=O)cc4)cnc3c2c1-c1ccc(OC)cc1	13.6	-0.9	0.8	nt	30.7*	-4.0	18.5*
C=CCn1c(=NC(=O)c2ccco2)sc2cc(C(=O)OCC)ccc21	16.9	-0.3	6.0	nt	29.1*	-0.5	23.4*

Screens as filed in PubChem BioAssay.
